Measured values as given in ChEMBL document CHEMBL1151231, “Antitumor agents. 233. Lantalucratins A-F, new cytotoxic naphthoquinones from Lantana involucrata” (J Nat Prod, 2004).
Active and inactive are the calls of the source. The calls are words filed in the database; no cut-off is given here.

Assays:
KB [1] = test: Cytotoxicity against human KB cells after 3 days by SRB assay; format: functional, cell-based; conditions: 72 h
Outline: (§1)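 Freshly trypsinized cells were seeded at 1500-7500 cells per well with test compound added from DMSO-diluted stock and cultured for 3 days. Attached cells were fixed with cold 50% trichloroacetic acid, stained with 0.4% sulforhodamine B, and the bound dye was solubilized and read at 562 nm. IC50 is the concentration giving a 50% drop in absorbance, or growth, relative to untreated cells.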

KB [2] = test: Cytotoxicity against human KB cells at 10 uM after 3 days by SRB assay; format: functional
[3] = Cytotoxicity against vincristine-resistant human KBVIN cells after 3 days by SRB assay; format: functional, cell-based; conditions: 72 h; outline: as §1
KB [4] = test: Cytotoxicity against vincristine-resistant human KBVIN cells at 10 uM after 3 days by SRB assay; format: functional
KB [5] = test: Cytotoxicity against etoposide-resistant human KB cells after 3 days by SRB assay; format: functional, cell-based; conditions: 72 h; outline: as §1
KB [6] = test: Cytotoxicity against etoposide-resistant human KB cells at 10 uM after 3 days by SRB assay; format: functional
KB [7] = test: Cytotoxicity against camptothecin-resistant human KB cells after 3 days by SRB assay; format: functional, cell-based; conditions: 72 h; outline: as §1
A549 [8] = test: Cytotoxicity against human A549 cells after 3 days by SRB assay; format: functional, cell-based; conditions: A549, 72 h; outline: as §1
1A9 [9] = test: Cytotoxicity against human 1A9 cells after 3 days by SRB assay; format: functional, cell-based; conditions: 1A9, 72 h; outline: as §1
1A9 [10] = test: Cytotoxicity against paclitaxel-resistant human 1A9 cells after 3 days by SRB assay; format: functional, cell-based; conditions: 1A9, 72 h; outline: as §1
HOS [11] = test: Cytotoxicity against human HOS cells after 3 days by SRB assay; format: functional, cell-based; conditions: 72 h; outline: as §1
MCF7 [12] = test: Cytotoxicity against human MCF7 cells after 3 days by SRB assay; format: functional, cell-based; conditions: MCF7, 72 h; outline: as §1
1A9 [13] = test: Cytotoxicity against paclitaxel-resistant human 1A9 cells at 10 uM after 3 days by SRB assay; format: functional; conditions: for inhibition at 10 µM: 1A9, 72 h
CAKI-1 [14] = test: Cytotoxicity against human Caki1 cells at 10 uM after 3 days by SRB assay; format: functional; conditions: for inhibition at 10 µM: CAKI-1, 72 h
[15] = Cytotoxicity against human U87MG cells after 3 days by SRB assay; format: functional, cell-based, U-87MG ATCC; conditions: U-87 MG, 72 h; outline: as §1
CAKI-1 [16] = test: Cytotoxicity against human Caki1 cells after 3 days by SRB assay; format: functional, cell-based; conditions: CAKI-1, 72 h; outline: as §1
KB [17] = test: Cytotoxicity against camptothecin-resistant human KB cells at 10 uM after 3 days by SRB assay; format: functional, cell-based
A549 [18] = test: Cytotoxicity against human A549 cells at 10 uM after 3 days by SRB assay; format: functional
1A9 [19] = test: Cytotoxicity against human 1A9 cells at 10 uM after 3 days by SRB assay; format: functional, cell-based
MCF7 [20] = test: Cytotoxicity against human MCF7 cells at 10 uM after 3 days by SRB assay; format: functional; conditions: MCF7, 72 h
HOS [21] = test: Cytotoxicity against human HOS cells at 10 uM after 3 days by SRB assay; format: functional, cell-based
[22] = (§2) Cytotoxicity against human U87MG cells at 10 uM after 3 days by SRB assay; format: functional, U-87MG ATCC; conditions: U-87 MG, 72 h
U-87MG ATCC = test: as §2; format: functional

| SMILES | IC50 (KB [1]) [nM] | IC50 [3] [µM] | IC50 (KB [5]) [nM] | IC50 (KB [7]) [nM] | IC50 (A549 [8]) [µM] | IC50 (1A9 [9]) [nM] | IC50 (1A9 [10]) [nM] | IC50 (HOS [11]) [µM] | IC50 (MCF7 [12]) [nM] | IC50 [15] [µM] | IC50 (CAKI-1 [16]) [µM] | Activity (KB [2]) | Activity (KB [4]) | Activity (KB [6]) | Activity (KB [17]) | inhibition at 10 µM (CAKI-1 [14]) [%] | other results |
| --- | --- | --- | --- | --- | --- | --- | --- | --- | --- | --- | --- | --- | --- | --- | --- | --- | --- |
| C=C(C)C1CC2=C(O1)c1cccc(OC)c1C(=O)C2=O (configuration not stated) [LANTALUCRATIN A] | > 5000 | > 5 | > 5000 | 2100 | 3.3 | 3900 | > 5000 | 4.8 | 1600 | 4.7 |  |  |  |  |  |  | inhibition at 10 µM (KB [2]; 72 h): 46%; inhibition at 10 µM (KB [4]; 72 h): 17%; inhibition at 10 µM (KB [6]; 72 h): 43%; inhibition at 10 µM (1A9 [13]): 45%; Activity (CAKI-1 [14]): inactive |
| C=C(C)C1CC2=C(O1)c1ccc(O)cc1C(=O)C2=O (configuration not stated) [LANTALUCRATIN C] | 6900 | 6.3 | 5800 | 5200 | 6 | 9400 | 6500 | 4.7 | 4900 | 7.3 |  |  |  |  |  |  |  |
| C=C(C)C1CC2=C(O1)c1ccccc1C(=O)C2=O (configuration not stated) | 3000 | 3.9 | 3000 | 2200 | 2.7 | 2100 | 2300 | 4 | 1200 | 3.4 | 9.6 |  |  |  |  |  |  |
| C=C(C)C(O)CC1=C(OC)C(=O)c2c(OC)ccc(O)c2C1=O (configuration not stated) [LANTALUCRATIN E] |  |  |  |  | 8.7 | 1300 | 2500 | 8.7 | 5500 | 7 | > 10 | inactive | inactive | inactive | inactive | 8 |  |
| C=C(C)C1CC2=C(O1)C(=O)c1ccccc1C2=O (stereo not drawn) [DEHYDROISO-ALPHA-LAPACHONE] | 4100 | 5.7 | 3500 | 3200 | 6.4 | 2600 | 2800 | 3.6 | 1200 | 2.6 | > 10 |  |  |  |  | 26 |  |
| C=C(C)C(O)CC1=C(OC)C(=O)c2c(OC)cccc2C1=O (configuration not stated) [LANTALUCRATIN D] |  |  |  |  | > 10 |  | > 10000 |  | > 10000 | > 10 |  | inactive | inactive | inactive | inactive |  | inhibition at 10 µM (A549 [18]; A549, 72 h): 7%; Activity (1A9 [19]): inactive; inhibition at 10 µM (MCF7 [20]): 20%; inhibition at 10 µM (1A9 [13]): 14%; Activity (CAKI-1 [14]): inactive; Activity (HOS [21]): inactive; inhibition at 10 µM [22]: 8% |
| C=C(C)C1CC2=C(O1)c1cccc(O)c1C(=O)C2=O (configuration not stated) [LANTALUCRATIN B] | 2300 | 2.4 | 2100 | 1000 | 1.8 | 1500 | 2100 | 2.5 | 1000 | 1.9 | > 5 |  |  |  |  | 16 |  |
| C=C(C)C(O)CC1=C(OC)C(=O)c2cc(OC)c(O)c(O)c2C1=O (configuration not stated) [LANTALUCRATIN F] |  |  |  |  |  |  |  |  | > 10000 |  | > 10 | inactive | inactive | inactive | inactive | 13 | Activity (A549 [18]): inactive; Activity (1A9 [19]): inactive; inhibition at 10 µM (MCF7 [20]): 9%; Activity (1A9 [13]): inactive; Activity (HOS [21]): inactive; Activity (U-87MG ATCC): inactive |
| CC1(C)CCC2=C(O1)c1ccccc1C(=O)C2=O [LAPACHONE] | 1200 | 2.2 | 1800 | 1000 | 1.5 | 800 | 800 | 1.4 | 800 | 2 | > 5 |  |  |  |  | 42 |  |
